{"data": "Results of several laboratories", "effect on": "metabolic stability", "medium": "liver microsomes", "note": "Lines come from different studies, so protocols differ."}
{"SMILES": "Cc1cc(Nc2ccc(C(F)(F)F)cc2)n2nc(C(F)(F)F)nc2n1", "host": "mouse", "tested at": "1 µM", "pH": "pH 7.4", "microsomal CLint [µL/min/mg]": "< 10"}
{"SMILES": "CCOC(=O)c1c(-c2cccc(Oc3ccccc3)c2)[nH]c2cc(OC)c(F)cc2c1=O", "host": "female CD-1 mouse", "tested at": "19.8 µM", "pH": "pH 7.4", "microsomal CLint [µL/min/mg]": "> 15"}
{"SMILES": "O=C(C1CCCCC1)N1CC(=O)N2CCc3ccccc3[C@@H]2C1", "host": "mouse", "tested at": "0.1 µM", "pH": "pH 7.4", "microsomal CLint [µL/min/mg]": "> 1000"}
{"SMILES": "CS(=O)(=O)c1ccc(-c2cnc(N)c(-c3ccc(C(F)(F)F)nc3)c2)cc1", "host": "male CD-1 mouse", "tested at": "1 µM", "microsomal CLint [µL/min/mg]": "< 11.6"}
{"SMILES": "Cc1cc(Nc2ccc(C(F)(F)F)cc2)c2ccccc2n1", "host": "mouse", "microsomal CLint [µL/min/mg]": 98}
{"SMILES": "CCOC(=O)C1=C(C)N/C(=C/c2cc(CC)n(-c3ccccc3C(F)(F)F)c2CC)C1=O", "host": "mouse", "tested at": "1 µM", "microsomal CLint [µL/min/mg]": 143}
{"SMILES": "O=C(Nc1ccnc(C(F)(F)F)c1)Nc1cccc2c1OC(F)(F)O2", "host": "mouse", "microsomal CLint [µL/min/mg]": 92}
{"SMILES": "COc1ccc(Nc2nc(-c3ccccn3)nc3ccccc23)cc1", "host": "mouse", "microsomal CLint [µL/min/mg]": 158}
{"SMILES": "Cc1cc(Nc2ccc(C(F)(F)F)cc2)n2nc(C(C)(F)F)nc2n1", "host": "mouse", "tested at": "1 µM", "pH": "pH 7.4", "microsomal CLint [µL/min/mg]": "< 10"}
{"SMILES": "FC(F)(F)c1ccccc1-c1nc(N2CCC(c3ccccn3)C2)c2ccccc2n1 (stereo not shown)", "host": "mouse", "microsomal CLint [µL/min/mg]": 688}
{"SMILES": "CCN(CC)CCNC(=O)c1c(C)[nH]c(/C=C2\\C(=O)Nc3ccc(F)cc32)c1C", "host": "mouse", "tested at": "1 µM", "pH": "pH 7.4", "microsomal CLint [µL/min/mg]": 54}
{"SMILES": "CCOC(=O)c1c(-c2cccc(Cl)c2)[nH]c2cc(OC)ccc2c1=O", "host": "female CD-1 mouse", "tested at": "19.8 µM", "pH": "pH 7.4", "microsomal CLint [µL/min/mg]": "> 15"}
{"SMILES": "Cc1cc(Nc2ccc(S(F)(F)(F)(F)F)cc2)n2nc(C(F)(F)F)nc2n1", "host": "mouse", "tested at": "1 µM", "pH": "pH 7.4", "microsomal CLint [µL/min/mg]": "< 10"}
{"SMILES": "c1ccc(C2CCN(c3nc(-c4ccco4)nc4ccccc34)C2)nc1 (stereo not shown)", "host": "mouse", "microsomal CLint [µL/min/mg]": 539}
{"SMILES": "CCCOc1cccc(-c2[nH]c3cc(OC)ccc3c(=O)c2C(=O)OCC)c1", "host": "female CD-1 mouse", "tested at": "19.8 µM", "pH": "pH 7.4", "microsomal CLint [µL/min/mg]": "> 15"}
{"SMILES": "c1ccc(-c2nc(NCc3cccnc3)c3ccccc3n2)nc1", "host": "mouse", "microsomal CLint [µL/min/mg]": 64}
{"SMILES": "O=C(Nc1ccc2c(c1)B(O)OC2)Nc1ccc(F)c(C(F)(F)F)c1", "host": "mouse", "microsomal CLint [µL/min/mg]": 34}
{"SMILES": "COc1cc2[nH]c(-c3cccc(Oc4ccccc4)c3)c(C(=O)OCCCN3CCOCC3)c(=O)c2cc1F", "host": "female CD-1 mouse", "tested at": "19.8 µM", "pH": "pH 7.4", "microsomal CLint [µL/min/mg]": "> 15"}
{"SMILES": "Cc1cccc(N2CCN(c3nc(-c4ccccn4)nc4ccccc34)CC2)n1", "host": "mouse", "microsomal CLint [µL/min/mg]": 513}
